Data reported in ChEMBL document CHEMBL4811254, “Beyond Basicity: Discovery of Nonbasic DENV-2 Protease Inhibitors with Potent Activity in Cell Culture” (J Med Chem, 2021).
The source made the active and inactive calls.

Tests used:
[1] = Cytotoxicity against human HeLa cells assessed as reduction in cell viability incubated for 24 hrs by CellTiter-Blue assay; type: cell-based
How it was run: (§1)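 Viability by CellTiter-Blue in HeLa or Huh-7 cells exposed to compound dilutions. Plates run in parallel with the reporter assay (HeLa) or the virus titer assay (Huh-7).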

[2] = molecular target: T1, Genome polyprotein (dengue virus type 2, UniProt P29990); experiment: Inhibition of NS2B-NS3 protease in DENV2proHeLa system assessed as inhibition of luciferase signal incubated for 24 hrs by luciferase reporter gene assay; type: cell-based, HeLa
How it was run: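 HeLa cells stably carrying the reporter system, 2 × 10⁴ per well, given inhibitor at seeding and held 24 h at 37 °C. Cells lysed 15 min at room temperature. Luciferase read for 5 s after injecting coelenterazine (2.75 μM in PBS). Triplicate wells per concentration; percent inhibition taken against untreated cells. EC50/EC90 from 4-parameter dose-response fit, background from cell-free wells subtracted.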

[3] = Stability of the compound assessed as bovine pancreas alphachymotrypsin-mediated parent compound depletion at 0.1 mg/ml incubated for 120 mins by HPLC analysis; type: ADME, Bos taurus; settings: cattle, bovine pancreas alpha-chymotrypsin, read-out: Drug degradation
How it was run: (§2)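 Compound incubated with α-chymotrypsin or bovine trypsin in buffer for 120 min at 37 °C; parent compound depletion monitored.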

[4] = Passive membrane permeability of the compound in phosphate buffered saline assessed as mass retention of the compound at 200 uM incubated for 5 hrs by PAMPA assay based HPLC analysis; type: ADME
How it was run: (§3)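 Precoated trilayer PAMPA, 5 h incubation. Acceptor and donor concentrations measured after 5 h. Permeability and mass retention calculated by a literature method.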

[5] = Passive membrane permeability of the compound in phosphate buffered saline assessed as concentration of the compound in acceptor plate at 200 uM incubated for 5 hrs by PAMPA assay based HPLC analysis; type: ADME; how it was run: as §3
[6] = molecular target: Genome polyprotein (dengue virus type 2) (UniProt P29990); experiment: Inhibition of NS2B-NS3 protease in DENV2proHeLa system assessed as inhibition of luciferase signal at 12.5 uM incubated for 24 hrs by luciferase reporter gene assay; type: cell-based; settings: HeLa
How it was run: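 Stable DENV2proHeLa cells seeded at 2 × 10⁴/well and dosed immediately, then incubated 24 h at 37 °C. Cells lysed 15 min at room temperature. Luciferase read with coelenterazine (2.75 μM in PBS) injection, luminescence 5 s. Triplicates; percent inhibition calculated relative to untreated control; background from cell-free wells.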

[7] = Stability of the compound assessed as bovine pancreas trypsin-mediated parent compound depletion at 0.1 mg/ml incubated for 120 mins by HPLC analysis; type: ADME, Bos taurus; settings: cattle; for metabolised at 2 h, 0.1 mg/ml: bovine pancreas trypsin, read-out: Drug degradation; how it was run: as §2
[8] = molecular target: Trypsin (Homo sapiens) (UniProt P07477+P07478+P35030); experiment: Inhibition of trypsin (unknown origin) using Boc-Val-Pro-Arg-AMC as substrate at 50 uM preincubated with enzyme for 15 mins followed by substrate addition and measured for 15 mins by fluorimetric assay; type: protein assay; settings: time 30.0 min
[9] = system: dengue virus type 2; experiment: (§4) Antiviral activity against DENV2 infected in human Huh7 cells assessed as reduction in virus titer in cell supernatant by measuring inhibition of plaque formation using VeroE6 cells preincubated with viral infected Huh7 cells for 48 hrs and measured following infection of VeroE6 cells with supernatants for 7 days by plaque assay based crystal violet staining analysis; type: functional, organism-based, Huh-7; settings: for EC50: Huh-7; for EC90: Huh-7, 216 h, time 9 day
How it was run: (§5)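 Huh-7 cells seeded at 1 × 10⁴/well and incubated overnight. Infected with DENV-2 at MOI 1 for 2 h, then medium changed and compound added. […] Pooled supernatants titred by plaque assay on VeroE6 cells: 10⁻¹ to 10⁻⁶ dilutions, 1 h infection, 7 days, formaldehyde fix, crystal violet.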

[10] = system: Huh-7; experiment: Cytotoxicity against human Huh-7 cells assessed as reduction in cell viability at 12.5 uM incubated for 48 hrs by CellTiter-Blue assay; type: cell-based; settings: huh-7, 48 h; how it was run: as §1
[11] = Half life in Sprague-Dawley rat liver microsomes at 100 uM incubated for 60 mins in presence of NADPH by HPLC analysis; type: ADME, Microsome
How it was run: (§6)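 Rat liver microsomes; samples incubated 60 min at 37 °C, parent compound depletion monitored.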

[12] = Passive membrane permeability of the compound in phosphate buffered saline assessed as concentration of the compound in donor plate at 200 uM incubated for 5 hrs by PAMPA assay based HPLC analysis; type: ADME; how it was run: as §3
[13] = Passive membrane permeability of the compound in phosphate buffered saline at 200 uM incubated for 5 hrs by PAMPA assay based HPLC analysis; type: ADME; settings: for Papp at 5 h, 200 µM: PAMPA, read-out: permeability; how it was run: as §3
[14] = system: dengue virus type 2; experiment: as §4, with “VeroE6 cells at 12.5 uM preincubated with” for “VeroE6 cells preincubated with”; type: functional; settings: Huh-7, 216 h, time 9 day; how it was run: as §5
[15] = molecular target: Genome polyprotein (dengue virus type 2) (UniProt P29990); experiment: Inhibition of DENV2 NS2B-NS3 protease expressed in Escherichia coli BL21 lambda(DE3) using FRET substrate preincubated with enzyme for 15 mins in presence of detergent CHAPS followed by substrate addition for 15 mins by fluorescence based analysis; settings: time 30.0 min
[16] = molecular target: Prothrombin (Homo sapiens) (UniProt P00734); experiment: Inhibition of thrombin in human plasma using Boc-Val-Pro-Arg-AMC as substrate at 25 uM preincubated with enzyme for 15 mins followed by substrate addition and measured for 15 mins by fluorimetric assay; type: cell-free; settings: time 30.0 min
[17] = Stability of the compound assessed as bovine pancreas alphachymotrypsin-mediated parent compound depletion by measuring parent compound remaining at 0.1 mg/ml incubated for 120 mins by HPLC analysis; type: ADME, Bos taurus; settings: cattle, bovine pancreas alpha-chymotrypsin, read-out: Stabilty; how it was run: as §2
[18] = molecular target: T1, Genome polyprotein; experiment: Competitive inhibition of DENV2 NS2B-NS3 protease expressed in Escherichia coli BL21 lambda(DE3) using FRET substrate preincubated with enzyme for 15 mins followed by varying concentrations of substrate addition for 15 mins by Cheng-Prusoff plot analysis
[19] = Metabolic stability in Sprague-Dawley rat liver microsomes at 100 uM incubated for 60 mins in presence of NADPH by HPLC analysis; type: ADME, Microsome; settings: 1 h; how it was run: as §6
[20] = molecular target: T1, Genome polyprotein; experiment: Competitive inhibition of DENV2 NS2B-NS3 protease expressed in Escherichia coli BL21 lambda(DE3) using FRET substrate preincubated with enzyme for 15 mins followed by substrate addition for 15 mins by Michaelis-Menten based analysis
[21] = Selectivity index, ratio of CC50 for human HeLa cells to EC50 for inhibition of NS2B-NS3 protease in DENV2proHeLa system; type: toxicity; settings: read-out: Ratio CC50/EC50
[22] = molecular target: Genome polyprotein (dengue virus type 2) (UniProt P29990); experiment: Competitive inhibition of DENV2 NS2B-NS3 protease expressed in Escherichia coli BL21 lambda(DE3) assessed as increase in Km without change in Vmax using FRET substrate preincubated with enzyme for 15 mins followed by substrate addition for 15 mins by Michaelis-Menten based analysis; settings: time 30.0 min
[23] = system: Huh-7; experiment: Cytotoxicity against human Huh-7 cells assessed as reduction in cell viability at 10 uM incubated for 48 hrs by CellTiter-Blue assay; type: cell-based; settings: huh-7, 48 h; how it was run: as §1
[24] = system: dengue virus type 2; experiment: as §4, with “VeroE6 cells at 10 uM preincubated with” for “VeroE6 cells preincubated with”; type: functional; settings: Huh-7, 216 h, time 9 day
[25] = molecular target: Genome polyprotein (West Nile virus) (UniProt P06935); experiment: Inhibition of WNV NS2B-NS3 protease expressed in Escherichia coli BL21 lambda(DE3) using FRET substrate preincubated with enzyme for 15 mins in presence of detergent CHAPS followed by substrate addition for 15 mins by fluorescence based analysis; settings: time 30.0 min
Sequence of Genome polyprotein (West Nile virus) (P06935 whole entry): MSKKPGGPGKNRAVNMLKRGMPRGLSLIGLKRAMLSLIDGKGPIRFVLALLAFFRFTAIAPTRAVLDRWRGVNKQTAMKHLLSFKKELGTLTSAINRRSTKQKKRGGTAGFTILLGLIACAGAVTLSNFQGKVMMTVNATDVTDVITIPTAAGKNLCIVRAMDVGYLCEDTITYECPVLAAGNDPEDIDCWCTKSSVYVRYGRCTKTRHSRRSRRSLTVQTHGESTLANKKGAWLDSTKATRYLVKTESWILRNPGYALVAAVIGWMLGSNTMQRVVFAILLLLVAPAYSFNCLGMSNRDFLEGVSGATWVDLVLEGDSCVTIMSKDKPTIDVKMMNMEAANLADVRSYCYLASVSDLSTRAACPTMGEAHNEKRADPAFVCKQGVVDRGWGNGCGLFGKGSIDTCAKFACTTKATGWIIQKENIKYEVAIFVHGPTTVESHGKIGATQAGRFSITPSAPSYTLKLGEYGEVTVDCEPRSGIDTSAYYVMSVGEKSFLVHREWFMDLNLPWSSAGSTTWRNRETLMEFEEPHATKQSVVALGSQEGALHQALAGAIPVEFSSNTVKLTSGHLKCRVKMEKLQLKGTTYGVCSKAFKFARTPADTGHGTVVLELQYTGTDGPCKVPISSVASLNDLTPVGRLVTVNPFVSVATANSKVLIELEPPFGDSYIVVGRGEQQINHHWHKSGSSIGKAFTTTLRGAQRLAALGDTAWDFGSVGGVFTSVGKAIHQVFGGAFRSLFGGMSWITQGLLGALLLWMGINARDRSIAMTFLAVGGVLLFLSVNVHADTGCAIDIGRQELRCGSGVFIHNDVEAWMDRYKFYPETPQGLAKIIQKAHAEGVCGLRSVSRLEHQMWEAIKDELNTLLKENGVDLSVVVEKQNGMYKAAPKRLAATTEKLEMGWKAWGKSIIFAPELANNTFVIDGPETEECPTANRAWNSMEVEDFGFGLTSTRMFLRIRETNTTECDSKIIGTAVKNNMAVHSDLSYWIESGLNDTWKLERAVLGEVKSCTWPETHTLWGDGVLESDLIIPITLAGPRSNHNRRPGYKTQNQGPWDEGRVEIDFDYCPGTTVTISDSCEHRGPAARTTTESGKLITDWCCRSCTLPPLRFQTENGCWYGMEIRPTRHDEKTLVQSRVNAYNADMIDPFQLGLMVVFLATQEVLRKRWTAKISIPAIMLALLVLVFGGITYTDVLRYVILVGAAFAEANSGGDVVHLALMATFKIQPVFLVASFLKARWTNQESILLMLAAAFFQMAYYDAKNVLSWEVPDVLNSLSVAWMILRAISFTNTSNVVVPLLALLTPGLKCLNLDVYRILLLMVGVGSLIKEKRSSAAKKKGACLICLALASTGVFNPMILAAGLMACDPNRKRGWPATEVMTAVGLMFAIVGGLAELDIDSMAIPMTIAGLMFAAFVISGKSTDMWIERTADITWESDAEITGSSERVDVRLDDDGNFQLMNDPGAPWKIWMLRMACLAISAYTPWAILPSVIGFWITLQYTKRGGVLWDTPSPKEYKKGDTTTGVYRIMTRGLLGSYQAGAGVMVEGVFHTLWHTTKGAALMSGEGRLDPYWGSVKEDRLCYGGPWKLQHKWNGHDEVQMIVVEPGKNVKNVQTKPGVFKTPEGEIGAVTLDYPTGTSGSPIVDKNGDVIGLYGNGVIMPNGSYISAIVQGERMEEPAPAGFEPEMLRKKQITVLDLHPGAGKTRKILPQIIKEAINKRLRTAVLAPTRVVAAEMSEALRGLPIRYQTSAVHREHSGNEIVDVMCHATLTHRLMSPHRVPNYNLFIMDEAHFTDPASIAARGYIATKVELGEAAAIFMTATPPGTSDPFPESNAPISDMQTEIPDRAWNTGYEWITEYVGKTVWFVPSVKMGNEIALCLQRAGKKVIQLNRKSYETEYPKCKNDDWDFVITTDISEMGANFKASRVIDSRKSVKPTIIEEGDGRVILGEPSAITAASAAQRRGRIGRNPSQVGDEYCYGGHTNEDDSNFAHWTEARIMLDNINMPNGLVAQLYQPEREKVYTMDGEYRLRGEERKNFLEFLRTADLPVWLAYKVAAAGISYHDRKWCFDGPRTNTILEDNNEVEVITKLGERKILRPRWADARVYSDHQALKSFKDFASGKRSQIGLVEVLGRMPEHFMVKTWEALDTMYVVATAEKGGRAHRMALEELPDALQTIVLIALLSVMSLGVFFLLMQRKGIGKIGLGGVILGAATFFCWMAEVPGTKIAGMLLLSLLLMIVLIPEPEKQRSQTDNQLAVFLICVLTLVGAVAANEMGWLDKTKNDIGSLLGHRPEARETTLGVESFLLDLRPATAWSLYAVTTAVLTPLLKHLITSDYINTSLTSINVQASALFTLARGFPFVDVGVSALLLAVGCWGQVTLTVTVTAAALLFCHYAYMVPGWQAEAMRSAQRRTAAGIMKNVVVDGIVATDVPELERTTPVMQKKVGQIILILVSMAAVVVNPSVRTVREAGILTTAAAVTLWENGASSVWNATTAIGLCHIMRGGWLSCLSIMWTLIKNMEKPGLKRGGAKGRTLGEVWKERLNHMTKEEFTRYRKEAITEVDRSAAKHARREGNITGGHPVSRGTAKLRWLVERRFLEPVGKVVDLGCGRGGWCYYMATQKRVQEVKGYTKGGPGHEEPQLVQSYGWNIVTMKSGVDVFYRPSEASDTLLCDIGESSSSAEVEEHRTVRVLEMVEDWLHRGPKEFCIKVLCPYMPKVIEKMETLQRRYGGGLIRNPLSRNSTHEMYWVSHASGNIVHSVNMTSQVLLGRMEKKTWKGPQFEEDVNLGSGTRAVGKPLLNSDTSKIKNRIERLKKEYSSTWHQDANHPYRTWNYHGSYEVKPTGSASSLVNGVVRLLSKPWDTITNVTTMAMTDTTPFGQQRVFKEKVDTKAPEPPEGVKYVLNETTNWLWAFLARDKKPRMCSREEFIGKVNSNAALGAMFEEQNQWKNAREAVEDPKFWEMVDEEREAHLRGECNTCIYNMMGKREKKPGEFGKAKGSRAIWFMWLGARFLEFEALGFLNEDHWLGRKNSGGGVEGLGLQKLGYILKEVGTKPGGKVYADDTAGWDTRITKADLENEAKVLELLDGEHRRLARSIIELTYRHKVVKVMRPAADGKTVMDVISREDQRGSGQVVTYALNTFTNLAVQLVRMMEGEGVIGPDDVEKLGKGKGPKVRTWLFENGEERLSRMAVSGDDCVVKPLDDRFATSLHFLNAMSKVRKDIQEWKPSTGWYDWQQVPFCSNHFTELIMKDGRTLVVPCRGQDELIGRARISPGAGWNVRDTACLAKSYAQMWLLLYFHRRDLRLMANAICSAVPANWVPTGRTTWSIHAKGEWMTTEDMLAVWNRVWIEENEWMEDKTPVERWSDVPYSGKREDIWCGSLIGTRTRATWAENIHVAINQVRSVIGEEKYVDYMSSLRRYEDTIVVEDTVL

NC(=O)c1cccc(NC(=O)[C@@H](NC(=O)c2ccc(N3CCOCC3)cc2)c2ccc(OCc3ccccc3)cc2)c1
CC50 at 24 h [1]: > 100 µM | EC50 [2]: 2.2 µM | metabolised at 2 h, 0.1 mg/ml [3]: 40% | Activity [4]: 7.1% | Activity [5]: 8.1 µM | inhibition [6]: 79% | Stabilty ([7]; isolated protein, 2 h): Unstable | inhibition [8]: inactive | EC50 [9]: 0.85 µM | EC90 [9]: 15 µM | Activity [10]: < 20% | half-life at 100 µM [11]: 27 min | Activity [12]: 181 µM | Papp at 5 h, 200 µM [13]: 1.7 ×10⁻⁶ cm/s | inhibition at 12.5 µM [14]: 96% | inhibition [15]: Active | inhibition [16]: inactive

NC(=O)c1cccc(NC(=O)[C@@H](NC(=O)c2ccc(Oc3ccc(C(F)(F)F)cc3)cc2)c2ccc(OCc3ccccc3)cc2)c1
remaining at 2 h, 0.1 mg/ml [17]: 70% | CC50 at 24 h [1]: > 100 µM | EC50 [2]: 1.2 µM | Activity [4]: 3.7% | Activity [5]: 6.9 µM | inhibition [6]: 76% | metabolised at 2 h, 0.1 mg/ml [7]: 25% | Ki [18]: 6.3 µM | inhibition [8]: inactive | EC50 [9]: 0.24 µM | EC90 [9]: 4.8 µM | Activity [10]: < 20% | Activity [12]: 188 µM | Papp at 5 h, 200 µM [13]: 1.4 ×10⁻⁶ cm/s | inhibition at 12.5 µM [14]: 100% | Stabilty [19]: Stable | inhibition [15]: Active | inhibition [16]: inactive

NC(=O)c1cccc(NC(=O)[C@@H](NC(=O)c2ccc(Oc3ccccc3)cc2)c2ccc(OCc3ccccc3)cc2)c1
remaining at 2 h, 0.1 mg/ml [17]: 70% | CC50 at 24 h [1]: > 100 µM | EC50 [2]: 0.73 µM | Activity [4]: 15% | Ki [20]: 5.2 µM | Activity [5]: 9.5 µM | inhibition [6]: 83% | selectivity ratio [21]: > 140 | metabolised at 2 h, 0.1 mg/ml [7]: 25% | Ki [18]: 6.1 µM | inhibition [8]: inactive | EC50 [9]: 0.66 µM | EC90 [9]: 7 µM | Activity [10]: < 20% | Activity [12]: 164 µM | Papp at 5 h, 200 µM [13]: 2.2 ×10⁻⁶ cm/s | inhibition [22]: Active | inhibition at 12.5 µM [14]: 100% | inhibition [15]: Active | inhibition [16]: inactive

CCCCCC(=O)N[C@H](C(=O)NCc1ccc(NC(=N)N)cc1)c1ccc(OCc2ccccc2)cc1
metabolised at 2 h, 0.1 mg/ml [3]: 40% | metabolised at 2 h, 0.1 mg/ml [7]: 25% | half-life at 100 µM [11]: 55 min | inhibition [15]: Active

NC(=O)c1cccc(NC(=O)[C@@H](NC(=O)c2ccc(Oc3ccc(Cl)cc3)cc2)c2ccc(OCc3ccccc3)cc2)c1
CC50 at 24 h [1]: 96 µM | EC50 [2]: 0.58 µM | inhibition [6]: 86% | selectivity ratio [21]: > 140 | inhibition [8]: inactive | inhibition [16]: inactive

CCCCCC(=O)N[C@H](C(=O)NCc1ccc(C(N)=O)cc1)c1ccc(OCc2ccccc2)cc1
Activity [23]: < 20% | CC50 at 24 h [1]: > 100 µM | inhibition at 10 µM [24]: 34% | EC50 [2]: 6.3 µM | inhibition [6]: 66% | inhibition [8]: inactive | permeability ([13]; pampa, 5 h, 200 µM): Impermeable | inhibition [16]: inactive

NC(=O)c1cccc(NC(=O)[C@@H](NC(=O)c2ccc(-c3ccc(Cl)cc3)cc2)c2ccc(OCc3ccccc3)cc2)c1
remaining at 2 h, 0.1 mg/ml [17]: 70% | CC50 at 24 h [1]: > 25 µM | EC50 [2]: 1.2 µM | Activity [4]: 5.5% | inhibition [25]: Active | Ki [20]: 4.1 µM | Activity [5]: 3.7 µM | inhibition [6]: 78% | metabolised at 2 h, 0.1 mg/ml [7]: 25% | Ki [18]: 6.9 µM | inhibition [8]: inactive | EC50 [9]: 1.6 µM | EC90 [9]: 4.7 µM | Activity [10]: < 20% | Activity [12]: 187 µM | Papp at 5 h, 200 µM [13]: 0.7 ×10⁻⁶ cm/s | inhibition [22]: Active | inhibition at 12.5 µM [14]: 100% | Stabilty [19]: Stable | inhibition [15]: Active | inhibition [16]: inactive
